Experimental data from different studies.
Protocols differ between the studies behind these lines.
Target: Serine/threonine-protein kinase Sgk1 (SGK1, Homo sapiens, UniProt O00141)

Compound | effect on | action | technique | concentration | measurement | result
CN(C)C1CCN(CC#Cc2nn(C3CCCC3)c3nc(NCc4ccccc4)ncc23)C1 (centres unmarked) | enzyme activity | inhibitor | FRET | 1 µM | inhibition | 9%
CC(=O)C1=C(C)N(c2cccc(C(F)(F)F)c2)C(=O)N[C@@H]1c1ccc(C#N)nc1 | cell-free assay | – | competition with immobilised ligand | 1 µM | remaining binding | 100%
Nc1ncnc2n[nH]c(Nc3ccc(F)cc3)c12 | cell-free assay | – | – | 0.5 µM | remaining signal | 91.5%
CC(C)(C)c1nc2c(s1)c1nc(N)ncc1c1ccc(NS(=O)(=O)c3c(F)cccc3F)c(F)c12 | enzyme activity | inhibitor | radiometric | 1 µM | remaining activity | 87%
FC(F)c1nc2ccccc2n1-c1nc(N2CCOCC2)nc(N2CCOCC2)n1 | enzyme activity | inhibitor | – | 10 µM | remaining activity | 98%
CCOCCn1cc(C(=O)Nc2ccc(-n3nc(-c4cccnc4)cc3C(F)(F)F)cn2)ccc1=O | cell-free assay | – | competition with immobilised ligand | 1 µM | remaining binding | 83%
COc1cc(Nc2cnc(C#N)c(O[C@H](C)CN(C)C)n2)ncc1-c1cnn(C)c1 | enzyme activity | inhibitor | radiometric | 10 µM | remaining activity | 22%
C[C@@H]1CN(c2cc(-c3n[nH]c4ccc(OC5(C)CC5)cc34)ncn2)C[C@H](C)O1 | cell-free assay | – | competition with immobilised ligand | 0.1 µM | remaining binding | 89%
O=C1NC(=O)c2cc(Nc3ccc(F)cc3)c(Nc3ccc(F)cc3)cc21 | cell-free assay | – | – | 0.5 µM | remaining signal | 103%
CCCOc1ccc(OC)c(F)c1C(=O)c1ccc(C(=O)N[C@@H]2CNC[C@H]2NC(=O)c2ccc3[nH]ncc3c2)cc1 | enzyme activity | inhibitor | – | 10 µM | remaining activity | 1%
Cc1ccc(NC(=O)c2ccc(C)c(C(F)(F)F)c2)cc1C#Cc1nn(C2CCC(O)CC2)c2ncnc(N)c12 (centres unmarked) | cell-free assay | – | – | 10 µM | remaining signal | 90%
CC/C(=N\NC(=O)NCc1cccc(O)c1)c1ccc(O)c(C)c1O | enzyme activity | inhibitor | – | 0.1 µM | inhibition | 75.4%
CO[C@@H](C)c1c(Nc2ccc([C@@H](N(C)C(=O)C3CCS(=O)(=O)CC3)C(F)(F)F)cc2)cnc2cc(Cl)nn12 | cell-free assay | – | competition with immobilised ligand | 1 µM | remaining binding | 89%
O=C(Nc1cnn(-c2csc(C(=O)NC3COC3)c2)c1)Nc1c(F)cccc1Cl | enzyme activity | inhibitor | – | 5 µM | remaining activity | 95.4%
CNC(=O)c1cc(Oc2ccc(NC(=O)Nc3ccc(Cl)c(C(F)(F)F)c3)cc2)ccn1 | enzyme activity | inhibitor | – | 0.3 µM | inhibition | -15%
CSc1cccnc1N1CCN(Cc2nc3ccccc3[nH]2)CC1 | cell-free assay | – | competition with immobilised ligand | 1 µM | remaining binding | 82%
CN(c1ncccc1CNc1nc(Nc2ccc3c(c2)CC(=O)N3)ncc1C(F)(F)F)S(C)(=O)=O | enzyme activity | inhibitor | – | 1 µM | inhibition | 13.4%
O=[N+]([O-])c1cccc2[nH]c(CNc3nc(N4CCOCC4)nc4c3ncn4-c3ccsc3)nc12 | binding | – | competition with immobilised ligand | 10 µM | binding vs control | 57%
CC1=C(C#N)C(c2ccc3c(c2)c(NC(=O)c2ccccc2C)nn3C)C(C#N)=C(C)N1 | cell-free assay | – | competition with immobilised ligand | 1 µM | remaining binding | 89%
Nc1nc(Nc2ccccc2)sc1C(=O)c1c(F)cccc1F | enzyme activity | inhibitor | – | 10 µM | remaining activity | 98%
